Source: PubChem BioAssay (several laboratories)
CHOP inhibitor – blocks CHOP induction under ER stress. inhibition, % at 10 µM. 3.8% of 220,000 active. CHO-K1 CHOP-promoter luciferase, tunicamycin-induced, 15-18 h;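 active = compounds that reduced the stress-induced luciferase reporter signal by more than about 70% of percent inhibition, limit read from the data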;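 note: 0% = tunicamycin plus vehicle and 100% = wells without tunicamycin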
CHOP UPR activ – apoptotic UPR (CHOP) activation; CHO-CHOP luciferase reporter, luminescence; percent of tunicamycin response over DMSO baseline; activation, % at 10 µM; 0.34% of 330,000 active;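 active = at 10 µM dose, activation of 40% or more, normalized to positive control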;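 note: 100% = tunicamycin at 10 µg/mL and 0% = DMSO alone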
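System: CHO-CHOP luciferase reporter cell line | Buffer or medium: F12 medium containing 10% fetal bovine serum | Doses: One dose, 10 µM in 0.5% DMSO | Times: 6 h compound exposure at 37 °C after overnight seeding | Signal: Luciferase luminescence | Read-out: % activation vs tunicamycin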
XBP1 UPR activ – adaptive UPR (XBP1) activation | activation, % at 20 µM | CHO-XBP1 luciferase reporter, IRE1-XBP1 UPR activation, luminescence; percent of tunicamycin response, DMSO as zero | AID 463104 | 0.33% of 330,000 active;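 active = versus positive control, 20 µM dose yields 30% or more activation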;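 note: 100% = tunicamycin at 10 µg/mL and 0% = DMSO only wells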
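Assay system: CHO-XBP1 luciferase reporter cells; Schedule: 6 h treatment, 37 °C; Detection: glow luminescence from Steady-Glo reagent; Benchmarks: high control tunicamycin 10 µg/mL final, low control DMSO vehicle only.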
PvdQ inh – P. aeruginosa PvdQ acylase inhibition. purified PvdQ acylase, fluorescence plate reader. inhibition, % at 10 µM. 0.063% of 340,000 active. AID 488965; in the data active = inhibition above about 30%, passing the limit was not always enough;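 note: 0% = vehicle neutral wells and 100% = reference inhibitor wells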
CHOP inh conf – confirmation of CHOP induction inhibitors; shares compounds with CHOP inhibitor; CHO-CHOP promoter luciferase reporter, tunicamycin-induced, luminescence; inhibition, % at 10 µM; 45% of 2,100 active;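 active = mean of three repeat readings of reporter signal inhibition above a set limit, cut at about 70% in these data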;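 note: 0% = tunicamycin plus vehicle and 100% = wells lacking tunicamycin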
* = called active by the depositor. Many of the other results were omitted from the sample, so hits are more common in it than they were.

`O=C1/C(=C/c2ccncc2)SC(=S)N1C1CCS(=O)(=O)C1` (centres undefined) gave CHOP inhibitor 104*, CHOP UPR activ 8, XBP1 UPR activ -5, PvdQ inh -6 and CHOP inh conf 103*.
`O=C(O)c1ccc(N/N=C/c2ccc3nccnc3c2)cc1` gave CHOP inhibitor 101*, CHOP UPR activ -10, XBP1 UPR activ -6, PvdQ inh 4 and CHOP inh conf 116*.
For Cc1c(-c2cccc(Cl)c2)nc2ccccc2c1C(=O)OC/C(O)=C(\C#N)c1nc2ccccc2[nH]1 the results were CHOP inhibitor 105*, CHOP UPR activ 0, XBP1 UPR activ 16, PvdQ inh -8 and CHOP inh conf 47.
For CC(/C=N/n1c(C2CCCCC2)n[nH]c1=S)=C\c1ccccc1 the results were CHOP inhibitor 107*, CHOP UPR activ -2, XBP1 UPR activ 2, PvdQ inh -3 and CHOP inh conf 102*.
Clc1cccc(C2CCN(Cc3nc(COc4ccccc4)no3)C2)c1 (centres undefined) was read as CHOP inhibitor 4, CHOP UPR activ 0, XBP1 UPR activ 1 and PvdQ inh -16.
CCN(Cc1ccccc1)C(=O)CN1C(=O)COc2ccc(S(=O)(=O)NC3CCCC3)cc21 was read as CHOP UPR activ 0, XBP1 UPR activ -2 and PvdQ inh -10.
`COc1ccc(/C=N/n2c(N)nc(-c3ccccc3)c2-c2ccccc2)cc1` gave CHOP inhibitor 104*, CHOP UPR activ 2, XBP1 UPR activ 0, PvdQ inh 12 and CHOP inh conf 52.
`CCSc1nnc(-c2cnn(-c3ccccc3)c2-n2cccc2)n1C` gave CHOP inhibitor 15, CHOP UPR activ 1, XBP1 UPR activ 1 and PvdQ inh -5.
`CCCc1nc(SCC(=O)Nc2ccccc2)c2c(=O)n(C)c(=O)n(C)c2n1` gave CHOP inhibitor 99*, CHOP UPR activ -2, XBP1 UPR activ -2, PvdQ inh -11 and CHOP inh conf 23.
`Cc1cccc(Oc2nc(-c3ccccn3)nc3ccccc23)c1` gave CHOP inhibitor -43, CHOP UPR activ 38, XBP1 UPR activ 12 and PvdQ inh 4.
For O=C(c1ccc(COc2ccc(Br)cc2)o1)N1N=C(C(F)F)CC1(O)C(F)F (centres undefined) the results were CHOP inhibitor 108*, CHOP UPR activ -1, XBP1 UPR activ -1, PvdQ inh -9 and CHOP inh conf 21.
`COc1ccc(-c2nn(-c3ccccc3)cc2/C=N/NC(=O)c2ccc(Br)o2)cc1` gave CHOP inhibitor 107*, CHOP UPR activ -6, XBP1 UPR activ -8, PvdQ inh -4 and CHOP inh conf 127*.
Screening CC1CC(C)(C)NC(=S)N1CCCC(=O)NCc1ccccc1 (centres undefined) returned CHOP inhibitor -9, CHOP UPR activ 1, XBP1 UPR activ 1 and PvdQ inh 0.
`Cc1cccc(C)c1OCC(O)Cn1c2ccccc2c2ccccc21` (centres undefined) gave CHOP inhibitor 107*, CHOP UPR activ -1, XBP1 UPR activ -2, PvdQ inh -3 and CHOP inh conf -48.
Screening Cc1ccc(-n2nnnc2CN2CCCCC2)cc1 returned CHOP inhibitor -7, CHOP UPR activ 1, XBP1 UPR activ 0 and PvdQ inh 3.
`O=C(Cc1cccc2ccccc12)NC(NC(=S)Nc1ccccc1Cl)C(Cl)(Cl)Cl` (centres undefined) gave CHOP inhibitor 104*, CHOP UPR activ 0, XBP1 UPR activ 0, PvdQ inh -12 and CHOP inh conf -14.
For Cc1cc(C2=NNC(=NC3CC3)SC2)c(C)n1-c1ccccc1 the results were CHOP inhibitor 106*, PvdQ inh -11 and CHOP inh conf 121*.
For Cc1ccccc1CCN(C(=O)Cn1nnc2ccccc21)C(C(=O)NC(C)(C)C)c1ccsc1 (centres undefined) the results were CHOP inhibitor 98*, CHOP UPR activ 1, XBP1 UPR activ 0, PvdQ inh 5 and CHOP inh conf -16.
Screening Cc1oc(-c2ccc(Cl)cc2)nc1CS(=O)CC(=O)NCCCN1CC(C)CC(C)C1 (centres undefined) returned CHOP UPR activ 3, XBP1 UPR activ -3 and PvdQ inh -8.
For O=C(Nc1ccccc1)Nc1nc(-c2ccccc2)cs1 the results were CHOP inhibitor -6, CHOP UPR activ 4, XBP1 UPR activ 6 and PvdQ inh -15.
`S=C1SCN(Cc2cccnc2)CN1Cc1ccccc1` gave CHOP inhibitor -109, CHOP UPR activ -1, XBP1 UPR activ 4 and PvdQ inh -6.
Screening COc1ccc(C2=NOC(C(=O)Nc3ccc4c(c3)OCO4)C2)cc1OC (centres undefined) returned CHOP inhibitor -8, CHOP UPR activ 0, XBP1 UPR activ 1 and PvdQ inh -10.
Screening O=C(CSCc1ccc(Cl)cc1)N/N=C/c1ccc(OCC(=O)Nc2ccccc2)cc1 returned CHOP inhibitor -1, CHOP UPR activ -3, XBP1 UPR activ -7 and PvdQ inh -11.
Screening Cc1cc(C)c(NC(=O)CN2CCC(NC(=O)NC3CCCCC3)CC2)c(C)c1 returned CHOP inhibitor -1, CHOP UPR activ 2 and XBP1 UPR activ -4.
Oc1c(Cl)cc(Cl)cc1CNc1ccc(Br)cn1 was read as CHOP inhibitor 104*, CHOP UPR activ 2, XBP1 UPR activ 2, PvdQ inh 9 and CHOP inh conf -2.
Screening COC(=O)[C@]12C(=O)C(C)=C(O)[C@@]1(C)C(C)=CC1[C@@]34CC[C@@H](OC(C)=O)C(C)(C)C3C(C[C@]12C)OC4=O (some centres undefined) returned CHOP inhibitor -6, CHOP UPR activ 1, XBP1 UPR activ 1 and PvdQ inh -2.
`COc1ccc(Cl)cc1NC(=O)C1Cc2cc(S(=O)(=O)N3CCCC3)ccc2N1C(C)=O` (centres undefined) gave CHOP UPR activ 1, XBP1 UPR activ -9 and PvdQ inh 5.
O=C(Nc1ccc(-c2nc3ccccc3[nH]2)cc1)c1ccc2c(c1)OCO2 was read as CHOP inhibitor 105*, CHOP UPR activ 13, XBP1 UPR activ 12, PvdQ inh 18 and CHOP inh conf 27.
`CCOC(=O)/C=C/S(=O)(=O)c1ccc(NC(C)=O)cc1` gave CHOP UPR activ -12, XBP1 UPR activ -8, PvdQ inh -3 and CHOP inh conf 121*.
`CC1=CC(C)(C)N(C(=O)c2ccc(F)cc2)c2cc3c(cc21)OCO3` gave CHOP inhibitor 98*, CHOP UPR activ -4, XBP1 UPR activ 9, PvdQ inh -12 and CHOP inh conf 71*.
`CN(CC(=O)Nc1ccc(N2CCOCC2)cc1)C(=O)c1cc(F)c(F)cc1Cl` gave CHOP UPR activ 1, XBP1 UPR activ 0 and PvdQ inh -4.
`CCOc1ccccc1Nc1nc(N)nc(CN2CCCCC2C)n1` (centres undefined) gave CHOP inhibitor 18, CHOP UPR activ 1, XBP1 UPR activ 0 and PvdQ inh 5.
For CC(C)=NOc1cc(NC(=O)CCl)cc([N+](=O)[O-])c1 the results were CHOP inhibitor 111*, CHOP UPR activ -7, XBP1 UPR activ -5, PvdQ inh 3 and CHOP inh conf 110*.
